Assay results from different studies.
Protocols differ between the studies behind these lines.
Target: SRSF protein kinase 3 (SRPK3, Homo sapiens, UniProt Q9UPE1)

SMILES	assay	conditions	measurement	value
Cc1ccc(Nc2nccc(N(C)c3ccc4c(C)n(C)nc4c3)n2)cc1S(N)(=O)=O	enzyme activity, inhibitor	10 µM	inhibition	3%
CCOc1cc(-c2nncn2C)ccc1Nc1ncc2cc(C)nc(NCC(C)(C)C)c2n1	enzyme activity, inhibitor, FRET	1 µM	inhibition	< 15%
Cn1c2c(c3ccc(Cl)c(Cl)c31)C(C#N)C1(CCN(C(=O)OC(C)(C)C)CC1)NC2=O (racemic)	thermal stability, DSF	10 µM	ΔTm	0 °C
CNCc1ccccc1-c1csc([C@H](C)Nc2nc(C)nc3cc(OC)c(OC)cc23)c1	cell-free assay, competition with immobilised ligand	1 µM	remaining binding	89%
CC(C)(C)c1nc2c(s1)c1nc(N)ncc1c1ccc(NS(=O)(=O)c3c(F)cccc3F)c(F)c12	enzyme activity, inhibitor, radiometric	1 µM	remaining activity	97%
CS(=O)(=O)NCC[C@H](NC(=O)c1cncc2c1cnn2-c1ccc(F)cc1)c1ccnc(S(C)(=O)=O)c1	cell-free assay, competition with immobilised ligand	1 µM	remaining binding	100%
Cn1c2c(Cl)c(Cl)ccc2c2cc[nH]c(=O)c21	thermal stability, DSF	10 µM	ΔTm	0.2 °C
Cc1ccc(C(=O)Nc2ccc(CN3CCN(C)CC3)c(C(F)(F)F)c2)cc1C#Cc1cnc2cccnn12	enzyme activity, inhibitor	23.5 nM	remaining activity	96%
O=C(NS(=O)(=O)c1ccc(NCC2CCOCC2)c([N+](=O)[O-])c1)c1ccc(N2CCN(Cc3ccc(C(F)(F)F)cc3-c3ccc(Cl)cc3)CC2)cc1Oc1cnc2[nH]ccc2c1	cell-free assay, competition with immobilised ligand	1 µM	remaining binding	100%
COc1cc2ncnc(Nc3ccc(Oc4ccccc4)cc3C)c2cc1OC	enzyme activity, inhibitor	1 µM	inhibition	2%
Cc1cc(NC(=O)c2cccc(S(F)(F)(F)(F)F)c2)cc(-n2ccn3nc(-c4cccnc4)cc23)c1	cell-free assay, competition with immobilised ligand	1 µM	remaining binding	100%
Cc1ccc(NC(=O)c2ccc(C)c(C(F)(F)F)c2)cc1C#Cc1nn(C2CCC(O)CC2)c2ncnc(N)c12 (centres unmarked)	cell-free assay	10 µM	remaining signal	56%
Cn1c2c(c3ccc(Cl)c(Cl)c31)C(C#N)C(C)(C)NC2=O (centres unmarked)	thermal stability, DSF	10 µM	ΔTm	1.5 °C
CCCS(=O)(=O)Nc1ccc(F)c(C(=O)c2c[nH]c3ncc(-c4ccc(Cl)cc4)cc23)c1F	enzyme activity, inhibitor	1 µM	inhibition	< 10%
CC/C(=N\NC(=O)NCc1cccc(O)c1)c1ccc(O)c(C)c1O	enzyme activity, inhibitor	0.1 µM	inhibition	-2.9%
CNC(=O)c1cc(Oc2ccc(NC(=O)Nc3ccc(Cl)c(C(F)(F)F)c3)cc2)ccn1	enzyme activity, inhibitor	10 µM	inhibition	60%
Cc1cc(-n2nc(Cc3cc(F)cc(C(F)(F)F)c3)nc2C)ccc1C(N)=O	cell-free assay, competition with immobilised ligand	1 µM	remaining binding	100%
CCN(CC)CCNC(=O)c1c(C)[nH]c(/C=C2\C(=O)Nc3ccc(F)cc32)c1C	enzyme activity, inhibitor	0.3 µM	inhibition	-4%
O=c1nc(-c2ccccn2)sc2ccccc12	binding, competition with immobilised ligand	1 µM	remaining binding	100%
CN1CC(Oc2cnc(C#N)cc2-c2ccn3nc(NC(=O)C4CC4)cc3c2)C1	enzyme activity, inhibitor	1 µM	inhibition	-3%
